One block for each compound: values may come before it.
Columns and labels:
[1] = target: T1, Steroid 17-alpha-hydroxylase/17,20 lyase (Homo sapiens, UniProt P05093); assay: Inhibition of human CYP17 expressed in Escherichia coli coexpressed with cytochrome P450 reductase
T1 sequence (P05093 whole entry): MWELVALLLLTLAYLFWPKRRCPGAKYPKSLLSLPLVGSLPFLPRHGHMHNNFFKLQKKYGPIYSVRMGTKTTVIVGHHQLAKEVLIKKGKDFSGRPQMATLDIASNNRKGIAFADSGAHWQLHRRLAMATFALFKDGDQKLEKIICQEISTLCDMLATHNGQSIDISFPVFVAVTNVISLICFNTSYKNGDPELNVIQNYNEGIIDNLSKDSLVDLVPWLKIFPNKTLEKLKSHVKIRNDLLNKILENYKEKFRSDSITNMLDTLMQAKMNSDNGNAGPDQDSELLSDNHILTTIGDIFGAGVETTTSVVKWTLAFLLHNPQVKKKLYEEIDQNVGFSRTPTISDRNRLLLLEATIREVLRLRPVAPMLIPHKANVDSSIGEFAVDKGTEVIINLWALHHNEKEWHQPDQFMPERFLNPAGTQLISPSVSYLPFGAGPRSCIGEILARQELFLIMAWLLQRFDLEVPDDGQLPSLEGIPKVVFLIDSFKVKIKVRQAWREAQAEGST
Outline: (§1)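 Enzyme source: 50,000g sediment from homogenized E. coli coexpressing human CYP17 and cytochrome P450 reductase. Substrate progesterone (25 µM as printed), NADPH cofactor.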

CYP3A4 = CYP3A4 (Homo sapiens, UniProt P08684); assay: Inhibition of hepatic CYP3A4 expressed in insect microsomes at 1 uM; assay type: ADME, Microsome
Sequence of CYP3A4 (P08684 whole entry): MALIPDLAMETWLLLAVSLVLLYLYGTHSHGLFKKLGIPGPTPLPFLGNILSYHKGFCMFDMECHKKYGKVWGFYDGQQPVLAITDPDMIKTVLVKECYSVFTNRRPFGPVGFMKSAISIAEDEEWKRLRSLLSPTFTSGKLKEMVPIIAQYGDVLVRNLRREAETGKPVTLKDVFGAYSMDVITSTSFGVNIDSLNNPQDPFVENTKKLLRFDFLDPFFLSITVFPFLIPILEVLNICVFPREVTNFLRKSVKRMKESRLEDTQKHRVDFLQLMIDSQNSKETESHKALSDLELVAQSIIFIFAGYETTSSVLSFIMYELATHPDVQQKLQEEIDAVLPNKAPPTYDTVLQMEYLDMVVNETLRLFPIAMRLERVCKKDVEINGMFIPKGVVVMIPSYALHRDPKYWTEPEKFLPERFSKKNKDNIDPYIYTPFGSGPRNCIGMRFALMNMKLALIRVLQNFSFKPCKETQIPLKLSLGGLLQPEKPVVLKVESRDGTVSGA
Outline: (§2)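 Recombinant human enzymes from baculovirus-infected insect cell microsomes, run per supplier protocol. Test concentration 1 µM; values are means of at least three independent tests, standard deviations under 5%.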

CYP1A2 = target: T2, CYP1A2 (Homo sapiens, UniProt P05177); assay: Inhibition of hepatic CYP1A2 expressed in insect microsomes at 1 uM; assay type: ADME, Microsome; outline: as §2
T2 sequence (P05177 whole entry): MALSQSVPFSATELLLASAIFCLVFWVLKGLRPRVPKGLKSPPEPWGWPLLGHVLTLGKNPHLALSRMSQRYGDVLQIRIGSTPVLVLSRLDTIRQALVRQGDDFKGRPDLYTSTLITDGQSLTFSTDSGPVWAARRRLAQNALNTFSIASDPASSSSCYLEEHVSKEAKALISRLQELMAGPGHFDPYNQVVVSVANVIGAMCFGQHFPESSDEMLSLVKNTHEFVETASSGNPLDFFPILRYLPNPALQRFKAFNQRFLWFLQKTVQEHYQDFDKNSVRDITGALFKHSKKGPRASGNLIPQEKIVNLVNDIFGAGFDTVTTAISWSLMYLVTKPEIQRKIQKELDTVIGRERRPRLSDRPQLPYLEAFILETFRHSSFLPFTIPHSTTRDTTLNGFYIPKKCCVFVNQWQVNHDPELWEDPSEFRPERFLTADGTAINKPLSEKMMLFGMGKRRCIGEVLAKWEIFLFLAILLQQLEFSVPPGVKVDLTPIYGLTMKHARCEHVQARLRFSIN

[2] = target: T1, Steroid 17-alpha-hydroxylase/17,20 lyase; assay: Inhibition of CYP17; outline: as §1
CYP11B1 = target: T3, CYP11B1 (Homo sapiens, UniProt P15538); assay: Inhibition of human CYP11B1 at 0.2 uM using [4-14C]-11-dexycorticosterone as a substrate; settings: probe [4-14C]-11-dexycorticosterone
T3 sequence (P15538 whole entry): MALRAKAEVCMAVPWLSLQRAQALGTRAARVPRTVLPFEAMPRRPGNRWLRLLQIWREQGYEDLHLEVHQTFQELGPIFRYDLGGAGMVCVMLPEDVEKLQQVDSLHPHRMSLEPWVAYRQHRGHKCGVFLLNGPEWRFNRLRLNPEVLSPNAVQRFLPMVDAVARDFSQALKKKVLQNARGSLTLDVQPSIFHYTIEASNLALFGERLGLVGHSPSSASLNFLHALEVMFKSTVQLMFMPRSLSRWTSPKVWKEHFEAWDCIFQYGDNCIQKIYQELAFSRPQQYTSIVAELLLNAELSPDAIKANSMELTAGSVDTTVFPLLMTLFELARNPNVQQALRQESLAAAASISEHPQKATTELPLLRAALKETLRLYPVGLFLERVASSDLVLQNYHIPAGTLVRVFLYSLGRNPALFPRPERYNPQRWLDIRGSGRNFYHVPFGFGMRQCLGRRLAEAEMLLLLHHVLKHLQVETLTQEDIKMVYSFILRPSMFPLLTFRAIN
Outline: (§3)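 V79MZh cells expressing human CYP11B1 or CYP11B2, incubated with [4-14C]-11-deoxycorticosterone as substrate; inhibitors tested at 0.2 µM.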

CYP11B2 = target: T4, CYP11B2 (Homo sapiens, UniProt P19099); assay: Inhibition of human CYP11B2 at 0.2 uM using [4-14C]-11-dexycorticosterone as a substrate; settings: probe [4-14C]-11-dexycorticosterone; outline: as §3
T4 sequence (P19099 whole entry): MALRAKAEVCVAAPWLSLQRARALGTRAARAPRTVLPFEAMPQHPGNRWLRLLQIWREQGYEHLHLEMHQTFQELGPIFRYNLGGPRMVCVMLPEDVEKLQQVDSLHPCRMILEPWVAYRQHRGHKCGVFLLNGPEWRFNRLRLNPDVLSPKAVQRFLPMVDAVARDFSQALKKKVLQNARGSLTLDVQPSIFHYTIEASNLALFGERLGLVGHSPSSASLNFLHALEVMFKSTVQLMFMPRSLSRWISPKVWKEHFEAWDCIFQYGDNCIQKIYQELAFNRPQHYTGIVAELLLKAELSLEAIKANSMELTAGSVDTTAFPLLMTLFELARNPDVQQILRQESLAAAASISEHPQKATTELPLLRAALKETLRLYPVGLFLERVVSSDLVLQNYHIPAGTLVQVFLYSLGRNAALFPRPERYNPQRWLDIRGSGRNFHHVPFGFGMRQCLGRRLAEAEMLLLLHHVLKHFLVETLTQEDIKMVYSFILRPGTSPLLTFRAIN

CYP2D6 = CYP2D6 (Homo sapiens, UniProt P10635); assay: Inhibition of hepatic CYP2D6 expressed in insect microsomes at 1 uM; assay type: ADME, Microsome; outline: as §2
Sequence of CYP2D6 (P10635 whole entry): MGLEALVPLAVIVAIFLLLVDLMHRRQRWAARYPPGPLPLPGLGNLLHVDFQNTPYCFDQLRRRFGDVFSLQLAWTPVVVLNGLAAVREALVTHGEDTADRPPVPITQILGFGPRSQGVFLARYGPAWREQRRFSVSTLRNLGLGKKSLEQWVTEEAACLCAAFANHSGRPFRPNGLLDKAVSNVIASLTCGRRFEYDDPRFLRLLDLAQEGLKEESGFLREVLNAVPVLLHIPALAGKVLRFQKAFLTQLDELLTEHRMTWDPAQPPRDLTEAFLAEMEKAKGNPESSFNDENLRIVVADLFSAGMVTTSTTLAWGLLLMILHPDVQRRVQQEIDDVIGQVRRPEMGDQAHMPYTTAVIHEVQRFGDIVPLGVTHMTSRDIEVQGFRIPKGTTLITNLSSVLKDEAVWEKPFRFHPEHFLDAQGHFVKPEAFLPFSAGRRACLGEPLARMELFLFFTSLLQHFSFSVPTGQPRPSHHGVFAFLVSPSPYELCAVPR

Rattus norvegicus [3] = assay: Intrinsic clearance in Wistar rat at 50 mg/kg, po; assay type: ADME, organism-based; design: dose 50 mg/kg, route oral; settings: in vivo
Outline: (§4)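 Male Wistar rats dosed orally at 50 mg/kg, or as acetate at 56 mg/kg (equivalent to 50 mg/kg parent). Plasma drug levels by LC–MS; non-compartmental analysis on mean plasma concentration–time data, values below detection limit set to zero. AUC, Cmax, tmax, terminal t1/2 and intrinsic hepatic clearance derived.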

Rattus norvegicus [4] = assay: Reduction in plasma testosterone level in Wistar rat at 50 mg/kg, po after 8 hrs; assay type: functional; design: scale not given: the % may be the effect or the level left
Rattus norvegicus [5] = assay: Reduction in plasma testosterone level in Wistar rat at 50 mg/kg, po after 2 hrs; assay type: functional; design: scale not given: the % may be the effect or the level left
[6] = Cmax in Wistar rat at 50 mg/kg, po; assay type: ADME, organism-based; design: dose 50 mg/kg, route oral; settings: in vivo; outline: as §4
[7] = Tmax in Wistar rat at 50 mg/kg, po; assay type: ADME, organism-based; design: dose 50 mg/kg, route oral; settings: in vivo; outline: as §4
Rattus norvegicus [8] = assay: Reduction in plasma testosterone level in Wistar rat at 50 mg/kg, po after 4 hrs; assay type: functional; design: scale not given: the % may be the effect or the level left
[9] = AUC (0 to infinity) in Wistar rat at 50 mg/kg, po; assay type: ADME, organism-based; design: time infinity, dose 50 mg/kg, route oral; settings: plasma; outline: as §4
[10] = Terminal half life in Wistar rat at 50 mg/kg, po; assay type: ADME, organism-based; design: dose 50 mg/kg, route oral; settings: in vivo; outline: as §4
Rattus norvegicus [11] = assay: Reduction in plasma testosterone level in Wistar rat at 50 mg/kg, po after 1 hr; assay type: functional; design: scale not given: the % may be the effect or the level left
Rattus norvegicus [12] = assay: Reduction in plasma testosterone level in Wistar rat at 50 mg/kg, po after 24 hrs; assay type: functional; design: Activity: scale not given: the % may be the effect or the level left
CYP2B6 = target: T5, CYP2B6 (Homo sapiens, UniProt P20813); assay: Inhibition of hepatic CYP2B6 expressed in insect microsomes at 1 uM; assay type: ADME, Microsome; outline: as §2
T5 sequence (P20813 whole entry): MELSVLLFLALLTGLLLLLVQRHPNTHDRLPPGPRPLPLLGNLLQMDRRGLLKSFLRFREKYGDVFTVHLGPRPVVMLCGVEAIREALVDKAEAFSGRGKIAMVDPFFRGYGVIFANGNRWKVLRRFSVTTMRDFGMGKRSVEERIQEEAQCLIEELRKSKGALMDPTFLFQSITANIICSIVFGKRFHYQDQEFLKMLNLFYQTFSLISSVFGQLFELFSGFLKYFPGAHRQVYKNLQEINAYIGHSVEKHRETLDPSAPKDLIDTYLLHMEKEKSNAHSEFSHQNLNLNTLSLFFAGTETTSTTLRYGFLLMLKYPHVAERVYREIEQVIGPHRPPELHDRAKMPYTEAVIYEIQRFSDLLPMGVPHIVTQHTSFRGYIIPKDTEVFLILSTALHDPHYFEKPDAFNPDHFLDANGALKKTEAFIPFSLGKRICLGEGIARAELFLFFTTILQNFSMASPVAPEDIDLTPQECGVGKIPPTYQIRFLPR

Rattus norvegicus [13] = assay: Reduction in plasma testosterone level in Wistar rat at 50 mg/kg, po after 6 hrs; assay type: functional; design: scale not given: the % may be the effect or the level left
Rattus norvegicus [14] = assay: Intrinsic clearance in Wistar rat at 56 mg/kg, po; assay type: ADME, organism-based; design: dose 56 mg/kg, route oral; settings: in vivo; outline: as §4

SMILES: CC(c1ccc2c(c1)Cc1ccccc1-2)n1ccnc1 (stereo not drawn)
inhibition at 1 µM (CYP3A4): 89% | IC50 [1]: 112 nM | inhibition at 1 µM (CYP1A2): 98% | IC50 [2]: 4 nM

SMILES: CC(c1ccc2c(c1)Cc1cc(F)ccc1-2)n1ccnc1 (stereo not drawn)
IC50 [1]: 168 nM

SMILES: c1ccc2c(c1)Cc1cc(Cn3ccnc3)ccc1-2
IC50 [1]: 388 nM

SMILES: FC(F)(F)c1ccc(-c2ccc(Cn3ccnc3)cc2)cc1
IC50 [1]: > 5000 nM

SMILES: CC(c1ccc2c(c1)Cc1cc(O)ccc1-2)n1ccnc1 (stereo not drawn)
inhibition at 0.2 µM (CYP11B1): 96% | inhibition at 1 µM (CYP3A4): 89% | IC50 [1]: 99 nM | inhibition at 1 µM (CYP1A2): 93% | inhibition at 0.2 µM (CYP11B2): 98%

SMILES: c1ccc(-c2ccc(C(C3CCCCC3)n3ccnc3)cc2)cc1 (stereo not drawn)
IC50 [1]: 1050 nM

SMILES: c1ccc(CC(c2ccc(-c3ccccc3)cc2)n2ccnc2)cc1 (stereo not drawn)
IC50 [1]: 780 nM

SMILES: CC(=O)O[C@H]1CC[C@@]2(C)C(=CC[C@@H]3[C@@H]2CC[C@]2(C)C(c4cccnc4)=CC[C@@H]32)C1 [ABIRATERONE ACETATE]
Activity (Rattus norvegicus [4]): 35.6% | Activity (Rattus norvegicus [5]): 44% | CL (Rattus norvegicus [14]): 187 mL/min/kg | Activity (Rattus norvegicus [8]): 43.5% | Activity (Rattus norvegicus [11]): 92.5% | relative plasma testosterone level (Rattus norvegicus [12]): 476% | Activity (Rattus norvegicus [13]): 43.3%

SMILES: C[C@]12CC[C@H](O)CC1=CC[C@@H]1[C@@H]2CC[C@]2(C)C(c3cccnc3)=CC[C@@H]12 [ABIRATERONE]
inhibition at 1 µM (CYP3A4): 27%

SMILES: c1ccc(-c2ccc(C(c3ccccc3)n3ccnc3)cc2)cc1 (stereo not drawn) [BIFONAZOLE]
IC50 [1]: 790 nM

Continued, in another order:

IC50 [1]: 2200 nM
SMILES: CCC(c1ccc(-c2ccc(N3CCOCC3)cc2)cc1)n1ccnc1 (stereo not drawn)

inhibition at 1 µM (CYP3A4): 52% | IC50 [1]: 1700 nM
SMILES: CCC(c1ccc(-c2ccc(NC(=O)OC(C)(C)C)cc2)cc1)n1ccnc1 (stereo not drawn)

IC50 [1]: 375 nM
SMILES: CCC(c1ccc(-c2ccc(O)cc2)cc1)n1ccnc1 (stereo not drawn)

inhibition at 1 µM (CYP3A4): 95% | IC50 [1]: 1300 nM | inhibition at 1 µM (CYP1A2): 51%
SMILES: CCC(CC)(c1ccc(-c2ccc(F)cc2)cc1)n1ccnc1

IC50 [1]: 3800 nM
SMILES: CC(C)(c1ccc(-c2ccc(F)cc2)cc1)n1ccnc1

IC50 [1]: > 5000 nM
SMILES: CCC(c1ccc(-c2ccc(N(C)C)cc2)cc1)n1ccnc1 (stereo not drawn)

IC50 [1]: > 5000 nM
SMILES: OCCC(c1ccc(-c2ccc(F)cc2)cc1)n1ccnc1 (stereo not drawn)

IC50 [1]: > 5000 nM
SMILES: CCC(c1ccc(-c2ccc(OC(F)(F)F)cc2)cc1)n1ccnc1 (stereo not drawn)

IC50 [1]: > 5000 nM
SMILES: CCC(c1ccc(-c2ccc(NC(C)=O)cc2)cc1)n1ccnc1 (stereo not drawn)

inhibition at 0.2 µM (CYP11B1): 66% | inhibition at 1 µM (CYP2D6): 54% | inhibition at 1 µM (CYP3A4): 88% | CL (Rattus norvegicus [3]): 12 mL/min/kg | IC50 [1]: 345 nM | Cmax [6]: 3290 ng/mL | Tmax [7]: 6 h | inhibition at 1 µM (CYP1A2): 97% | AUC(0-inf) [9]: 70700 ng·h/mL | half-life [10]: 10 h | inhibition at 0.2 µM (CYP11B2): 66% | inhibition at 1 µM (CYP2B6): 46%
SMILES: CCC(c1ccc(-c2ccc(F)cc2)cc1)n1ccnc1 (stereo not drawn)
Activity (Rattus norvegicus [4]): 13.4% | Activity (Rattus norvegicus [5]): 11.7% | Activity (Rattus norvegicus [8]): 13.9% | Activity (Rattus norvegicus [11]): 16.5% | Activity (Rattus norvegicus [12]): 36.7% | Activity (Rattus norvegicus [13]): 13.9%

Reference: ChEMBL document CHEMBL1156610, “Synthesis, biological evaluation, and molecular modeling studies of methylene imidazole substituted biaryls as inhibitors of human 17alpha-hydroxylase-17,20-lyase (CYP17)--part II: Core rigidification and influence of substituents at the methylene bridge” (Bioorg Med Chem, 2008)
